TPT1 inh: Candida albicans TPT1 enzyme inhibitors, primary screen, biochemical, fluorescence polarization; tRNA 2'-phosphotransferase TPT1 (Candida albicans SC5314); recombinant caTPT1, FP RNA substrate dephosphorylation; inhibition, % at 5 µM; actives 0.81% (n = 300,000); AID 1962, 2009;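 active = inhibition above the mean of all tested compounds plus 3 SD, set per screening campaign, cut at about 24% in these data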;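 note: plate controls were DMSO alone for no effect and ferristatin control at 100 nM for full effect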
Rpn11 inh: Rpn11 (PSMD14) deubiquitinase inhibitors, primary screen, biochemical, fluorescence polarization, uHTS | human 26S proteasome, Ub4-pepOG fluorescence polarization; 20S core pre-blocked with epoxomicin | inhibition, % at 20 µM | 26S proteasome non-ATPase regulatory subunit 14 (Homo sapiens), O00487 | AID 588493, 2011 | actives 0.59% (n = 360,000);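 active = inhibition at 20 µM, scaled to each plate's controls, above about 33%, limit read from the data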
CSN deneddyl inh: inhibitors of CSN-mediated cullin deneddylation, primary screen, biochemical, fluorescence polarization, uHTS. COP9 signalosome complex subunit 5 (Homo sapiens), Q92905. Purified CSN, SCF-Nedd8-OG deneddylation. inhibition, % at 12.5 µM. actives 0.38% (n = 360,000);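 active = pattern-corrected inhibition above about 35%, with an unprinted fluorescence ratio check between 0.5 and 1.5, limit read from the data, passing the limit was not always enough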;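 note: 0% = enzyme with substrate and 100% = substrate without enzyme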
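Assay system: Purified human Csn5 enzyme expressed in HEK293T cells | Amount: Enzyme 0.24 nM | Measured by: Fluorescence polarization readout | Medium: Tris/NaCl/DTT buffer, pH 7.5 | Compound dosing: One concentration, 12.5 µM, 0.25% DMSO | Times: 90 min incubation of compound, enzyme and substrate at room temperature | Control set: no-enzyme wells high, enzyme-with-substrate wells low | Read-out: % inhibition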
aDG glyco up: activators of alpha-DG glycosylation, primary screen, uHTS, Pro5-aDG cells, AlphaScreen; actives 0.22% (n = 360,000); AID 624168, 2012; activation, % at 10 µM; alpha-DG glycosylation AlphaScreen (IIH6); 0% Pro5, 100% B10-LARGE cell signal;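 active = activation of at least 8% versus controls, or a plate z-score of at least 8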;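 note: Pro5 are CHO cells carrying HIG-tagged alpha-DG that lacks glycosylation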
HNF4A DNA FP: change in binding of human HNF4A to DNA, primary screen, biochemical, fluorescence polarization, FITC-DNA; activity change, % at 10 µM; Hepatocyte nuclear factor 4-alpha (Homo sapiens), P41235; 1 h; actives 0.3% (n = 360,000); in the data active = activity change above about 30%, passing the limit was not always enough
XiGFP reactiv: activators of inactive X chromosome reactivation, primary screen, imaging, XiGFP fibroblasts, GFP high-content imaging, set 2 | XiGFP mouse fibroblasts, % GFP-positive cells imaging, 3 d; cells co-treated with 5-aza-dC sensitizer; scaled so ellipticine positive control = 100% | actives 0.055% (n = 360,000) | activation, % at 7.58 µM;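 active = mean normalized replicate activation at least 10% and every replicate at or above 10%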;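 note: 0% = median of on-plate neutral control wells and 100% = ellipticine 6 µM median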
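Material: XiGFP fibroblasts, SV40-immortalized; Buffer or medium: DMEM containing 5-aza-dC; Compound dosing: single point; Times: 3 days compound exposure.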
Rpn11 confirm: Rpn11 (PSMD14) deubiquitinase inhibitors, confirmation, biochemical, fluorescence polarization, single concentration; shares compounds with Rpn11 inh; purified human 26S proteasome, Ub4-pepOG fluorescence polarization; proteasome pretreated with epoxomicin; inhibition, % at 20 µM; actives 29% (n = 1,900)
MMP-2 counter: MMP-2 enzyme inhibition, confirmation, counter-screen for RPN11 inhibitor project, biochemical, fluorescence, single concentration | shares compounds with Rpn11 inh | recombinant MMP-2, FRET peptide cleavage fluorescence | inhibition, % at 20 µM | actives 4% (n = 1,900) | AID 602330, 2012;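 note: human MMP-2 activated beforehand with APMA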
Target sequence (P08253 whole entry, looked up): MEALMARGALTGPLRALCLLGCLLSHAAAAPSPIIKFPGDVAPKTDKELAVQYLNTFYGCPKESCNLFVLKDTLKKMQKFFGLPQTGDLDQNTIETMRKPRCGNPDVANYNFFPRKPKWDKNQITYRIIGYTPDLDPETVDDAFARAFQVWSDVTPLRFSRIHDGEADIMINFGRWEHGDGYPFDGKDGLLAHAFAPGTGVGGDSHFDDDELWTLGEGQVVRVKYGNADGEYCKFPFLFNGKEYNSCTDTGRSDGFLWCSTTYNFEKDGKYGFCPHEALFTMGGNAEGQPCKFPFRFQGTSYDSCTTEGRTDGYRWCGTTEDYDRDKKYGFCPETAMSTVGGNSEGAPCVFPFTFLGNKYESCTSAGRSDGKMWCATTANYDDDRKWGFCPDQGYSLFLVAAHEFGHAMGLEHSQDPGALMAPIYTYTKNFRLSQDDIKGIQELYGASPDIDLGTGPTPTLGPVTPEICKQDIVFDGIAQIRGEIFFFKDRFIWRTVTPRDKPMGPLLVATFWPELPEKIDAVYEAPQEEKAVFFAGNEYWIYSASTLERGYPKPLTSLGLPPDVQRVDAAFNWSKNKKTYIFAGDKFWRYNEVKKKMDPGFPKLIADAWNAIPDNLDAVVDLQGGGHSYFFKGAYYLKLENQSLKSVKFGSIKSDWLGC
Thrombin inh: bovine thrombin protease inhibition, confirmation, counter-screen for Rpn11 inhibitor project, biochemical, fluorescence polarization, single concentration | inhibition, % at 20 µM | bovine thrombin cleavage of Ub4-pepOG | actives 13% (n = 1,900) | shares compounds with Rpn11 inh | AID 602333, 2012;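 active = mean inhibition at least 40% at 20 µM, or signal 3 deviations below plate average, so some actives read negative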;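 note: plate controls were thrombin with DMSO for no effect and buffer wells lacking thrombin for full effect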
The depositor's hits bear a star; · = no result given; + = active, no number. Only some compounds are listed: those with a hit (about 1.3% of all), similar ones and a draw of the others. Cut-off read from the data, not from the text of the source, unless noted: active = inhibition above about 40%; inactive = the rest.

SMILES	TPT1 inh	Rpn11 inh	CSN deneddyl inh	aDG glyco up	HNF4A DNA FP	XiGFP reactiv	Rpn11 confirm	MMP-2 counter	Thrombin inh
COc1cc(NC(=O)CN2c3ccccc3CC2C)cc(OC)c1OC (stereo unspecified)	-3	0	7	0	-1	·	·	·	·
COc1ccc2c3c(n(C)c2c1)[C@H](CO)N(C)CC31CN(C(=O)CN2CCOCC2)C1	·	·	·	·	·	0	·	·	·
CC(C)C(=O)NC(c1ccccc1)c1cc([N+](=O)[O-])c2cccnc2c1O (stereo unspecified)	1	45*	-1	0	-6	0	47*	43*	-1
Cc1ccc(N(CC(=O)N/N=C/c2cccs2)S(C)(=O)=O)cc1	-6	29*	-7	0	7	0	-9	-54	-25
Fc1ccc(Nc2nc(-c3ccncc3)nc3ccccc23)cc1F	-2	80*	8	0	19	0	17	-18	-23
NC1=NC(=O)/C(=C/c2ccc(-c3ccc(S(N)(=O)=O)cc3)o2)S1	-10	78*	34	0	-7	1	89*	46*	42*
Cc1ccc(CSc2cc(C)[nH]c(=O)n2)cc1	14	64*	1	0	12	0	28	-2	19
COc1ccc2c3c([nH]c2c1)[C@H](CO)N(C(=O)c1ccncc1)CC31CCN(C)CC1	·	·	·	·	·	0	·	·	·
CCc1ccc(OCC(=O)NNC(=O)CSc2ncnc3sc(C)c(C)c23)cc1	-1	60*	18	0	-10	·	-12	-31	-24
COCCCn1c(=O)/c(=C\c2ccccc2OC(F)F)s/c1=C(/C#N)C(N)=O	3	49*	22	0	-4	0	13	-11	3
Cc1noc(C)c1NC(=O)N[C@H]1CC[C@@H](CC(=O)Nc2ccc(-c3ccccc3)cc2)O[C@H]1CO	·	·	·	·	·	0	·	·	·
CCOC(=O)c1c(NC(=S)Nc2ccccc2)sc2c1CC(C)(C)SC2	22	42*	18	-1	12	1	8	81*	-11
O=c1ccc(NS(=O)(=O)c2ccccc2)cn1Cc1ccc(Cl)c(Cl)c1	2	36*	7	0	14	·	20	28	3
Cc1ccc(NC(=O)CCc2nc3sc4c(c3c(=O)[nH]2)CCCC4)nc1	17	49*	16	0	18	·	78*	-3	35
COc1cccc(N(C(=O)c2cccs2)c2nc3ccccc3s2)c1	-5	111*	2	0	2	·	-15	13	14
COc1ccc2c3c([nH]c2c1)[C@H](CO)N(C(=O)C1CCCCC1)CC31CCN(Cc2nccs2)CC1	·	·	·	·	·	0	·	·	·
O=C(N[C@H]1CC[C@@H](CC(=O)N2CCc3ccccc3C2)O[C@@H]1CO)C1CCOCC1	·	·	·	·	·	0	·	·	·
CN1C(=O)c2cc(NC(=O)Cc3ccccc3)ccc2OC[C@@H]2O[C@H](CC(=O)NCc3ccc(Cl)cc3)CC[C@H]21	·	·	·	·	·	0	·	·	·
COc1ccc(/C=C/C(=O)c2ccc(C(=O)/C=C/c3ccc(OC)c(OC)c3)cc2)cc1OC	·	56*	24	0	13	0	36	-20	2
Cc1cccc(NC(=O)CCc2nc3sc4c(c3c(=O)[nH]2)CCCC4)c1	-6	3	-2	0	2	0	·	·	·
CCCCCCCC(=O)Nc1ccc(C(=O)N/N=C/c2cccc([N+](=O)[O-])c2)cc1	-7	38*	4	-1	-7	·	3	-34	-11
COc1cccc(-c2cc(C(=O)N/N=C/c3ccco3)c3ccccc3n2)c1	1	2	0	0	-1	0	·	·	·
N#Cc1sc2nc(C3CC3)cc(-c3ccccc3)c2c1N	4	-5	-5	1	0	0	·	·	·
COc1ccc(Cc2c(-c3ccccc3)nc3c(C)cc(Br)cn23)c(C)c1	·	63*	-1	0	12	0	16	47*	10
Cc1ccc2nc(SCC(=O)c3cc(C)n(C)c3C)[nH]c2c1	-1	-8	-5	0	2	·	·	·	·
SMILES	TPT1 inh	Rpn11 inh	CSN deneddyl inh	aDG glyco up	HNF4A DNA FP	XiGFP reactiv	Rpn11 confirm	MMP-2 counter	Thrombin inh
C[C@@H]1CN([C@@H](C)CO)C(=O)Cc2cc(NC(=O)Nc3ccccc3)ccc2O[C@H]1CN(C)C(=O)Nc1ccc(C(F)(F)F)cc1	·	·	·	·	·	-1	·	·	·
CCN(CC)c1ccc(/C=N/NC(=O)c2cccc(S(=O)(=O)Nc3ccccc3OC)c2)cc1	1	50*	14	1	11	0	57*	-19	33
CC(OC(=O)/C=C/c1cccc(Cl)c1)C(=O)NC1CCCCC1C (stereo unspecified)	-3	5	-1	0	0	0	·	·	·
C=CC(=O)Nc1cccc(Oc2ccnc(Nc3ccc(N4CCN(C)CC4)cc3)n2)c1	·	29	7	0	23	0	·	·	·
CCN(CC)Cc1c(C(=O)N/N=C/c2ccncc2)nnn1-c1nonc1N	-4	+	2	0	50*	0	-9	8	-4
CCc1ccc(-c2nc(CN3CCC(C(=O)NCCN(CC)c4ccccc4)CC3)c(C)o2)cc1	-2	10	-2	0	-2	·	·	·	·
CCc1ccc2[nH]c(=O)c(CN(Cc3ccccc3OC)Cc3nnnn3Cc3ccco3)cc2c1	18	45*	6	0	8	·	-7	-20	-2
C[C@H](CO)N1C[C@H](C)[C@H](CN(C)S(C)(=O)=O)Oc2ccc(NC(=O)Nc3cccc4ccccc34)cc2CC1=O	·	·	·	·	·	1	·	·	·
CN1C(=O)c2cc(NC(=O)c3ccc(F)cc3)ccc2OC[C@@H]2O[C@H](CC(=O)N3CCOCC3)CC[C@@H]21	·	·	·	·	·	0	·	·	·
